In ChEMBL document CHEMBL4689842, “EUbOPEN Chemogenomics Library wave 1” (2021):

Test system: HEK-293T
Assay: Multiplex assay against HEK293T;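 as to Population Tubulin-Different-Phenotype (%): share of the cells with healthy nuclei that show this phenotype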
Assay type: toxicity, cell-based
Conditions: human
Procedure, shortened: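 Values for tubulin, mitochondrial-mass and membrane-permeability phenotypes are per cents of cells with healthy nuclei. These cells were identified by CellPathfinder machine-learning gating of live cells that had been stained at seeding with Hoechst33342, BioTracker Green Microtubule Cytoskeleton Dye, MitoTracker Red and Annexin V Alexa Fluor 680 and imaged on a CQ1 microscope at 37°C and 5% CO2 after compound addition. The gating first set Hoechst high-intensity objects apart from normal cells, then split normal cells into healthy, pyknosed or fragmented nuclei, and pyknosed cells into mitotic or apoptotic.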

[1] = 12 h, 1 µM, compound concentration 1 uM, replicate 1
[2] = 12 h, 1 µM, compound concentration 1 uM, replicate 2
[3] = 12 h, 10 µM, compound concentration 10 uM, replicate 1
[4] = 12 h, 10 µM, compound concentration 10 uM, replicate 2
[5] = 24 h, 1 µM, compound concentration 1 uM, replicate 1
[6] = 24 h, 1 µM, compound concentration 1 uM, replicate 2
[7] = 24 h, 10 µM, compound concentration 10 uM, replicate 1
[8] = 24 h, 10 µM, compound concentration 10 uM, replicate 2
[9] = 48 h, 1 µM, compound concentration 1 uM, replicate 1
[10] = 48 h, 1 µM, compound concentration 1 uM, replicate 2
[11] = 48 h, 10 µM, compound concentration 10 uM, replicate 1
[12] = 48 h, 10 µM, compound concentration 10 uM, replicate 2

SMILES: O=C(c1cc2c(cc1F)OC(c1ccc(F)cc1)(c1ccc(Cl)cc1Cl)O2)N1CCOCC1 (centres undefined)
- Population Apoptotic (%) [1]: 45%
- Population Fragmented Nuclei (%) [1]: 17%
- Population Healthy Nuclei (%) [1]: 37%
- Population Hoechst High Intensity Objects (%) [1]: 12%
- Population Membrane Permeable-Phenotype (%) [1]: 1%
- Population Mitochondria Different-Phenotype (%) [1]: 87%
- Population Mitotic Cells (%) [1]: 54%
- Population Normal (%) [1]: 87%
- Population Pyknosed Nuclei (%) [1]: 44%
- Population Tubulin-Different-Phenotype (%) [1]: 54%
- Total Cell Count [1]: 214
- Population Apoptotic (%) [2]: 16%
- Population Fragmented Nuclei (%) [2]: 5%
- Population Healthy Nuclei (%) [2]: 35%
- Population Hoechst High Intensity Objects (%) [2]: 5%
- Population Membrane Permeable-Phenotype (%) [2]: 3%
- Population Mitochondria Different-Phenotype (%) [2]: 24%
- Population Mitotic Cells (%) [2]: 84%
- Population Normal (%) [2]: 94%
- Population Pyknosed Nuclei (%) [2]: 59%
- Population Tubulin-Different-Phenotype (%) [2]: 23%
- Total Cell Count [2]: 268
- Population Apoptotic (%) [3]: 64%
- Population Fragmented Nuclei (%) [3]: 10%
- Population Healthy Nuclei (%) [3]: 17%
- Population Hoechst High Intensity Objects (%) [3]: 17%
- Population Membrane Permeable-Phenotype (%) [3]: 0%
- Population Mitochondria Different-Phenotype (%) [3]: 94%
- Population Mitotic Cells (%) [3]: 35%
- Population Normal (%) [3]: 82%
- Population Pyknosed Nuclei (%) [3]: 72%
- Population Tubulin-Different-Phenotype (%) [3]: 97%
- Total Cell Count [3]: 264
- Population Apoptotic (%) [4]: 54%
- Population Fragmented Nuclei (%) [4]: 8%
- Population Healthy Nuclei (%) [4]: 8%
- Population Hoechst High Intensity Objects (%) [4]: 9%
- Population Mitochondria Different-Phenotype (%) [4]: 58%
- Population Mitotic Cells (%) [4]: 45%
- Population Normal (%) [4]: 90%
- Population Pyknosed Nuclei (%) [4]: 82%
- Population Tubulin-Different-Phenotype (%) [4]: 83%
- Total Cell Count [4]: 153
- Population Apoptotic (%) [5]: 48%
- Population Fragmented Nuclei (%) [5]: 15%
- Population Healthy Nuclei (%) [5]: 34%
- Population Hoechst High Intensity Objects (%) [5]: 15%
- Population Membrane Permeable-Phenotype (%) [5]: 0%
- Population Mitochondria Different-Phenotype (%) [5]: 79%
- Population Mitotic Cells (%) [5]: 51%
- Population Normal (%) [5]: 84%
- Population Pyknosed Nuclei (%) [5]: 50%
- Population Tubulin-Different-Phenotype (%) [5]: 43%
- Total Cell Count [5]: 216
- Population Apoptotic (%) [6]: 14%
- Population Fragmented Nuclei (%) [6]: 3%
- Population Healthy Nuclei (%) [6]: 60%
- Population Hoechst High Intensity Objects (%) [6]: 3%
- Population Membrane Permeable-Phenotype (%) [6]: 1%
- Population Mitochondria Different-Phenotype (%) [6]: 36%
- Population Mitotic Cells (%) [6]: 85%
- Population Normal (%) [6]: 96%
- Population Pyknosed Nuclei (%) [6]: 35%
- Population Tubulin-Different-Phenotype (%) [6]: 39%
- Total Cell Count [6]: 330
- Population Fragmented Nuclei (%) [7]: 11%
- Population Healthy Nuclei (%) [7]: 19%
- Population Hoechst High Intensity Objects (%) [7]: 16%
- Population Membrane Permeable-Phenotype (%) [7]: 2%
- Population Mitochondria Different-Phenotype (%) [7]: 86%
- Population Normal (%) [7]: 83%
- Population Pyknosed Nuclei (%) [7]: 68%
- Population Tubulin-Different-Phenotype (%) [7]: 95%
- Total Cell Count [7]: 274
- Population Apoptotic (%) [8]: 53%
- Population Fragmented Nuclei (%) [8]: 9%
- Population Healthy Nuclei (%) [8]: 13%
- Population Hoechst High Intensity Objects (%) [8]: 7%
- Population Membrane Permeable-Phenotype (%) [8]: 10%
- Population Mitochondria Different-Phenotype (%) [8]: 63%
- Population Mitotic Cells (%) [8]: 46%
- Population Normal (%) [8]: 92%
- Population Pyknosed Nuclei (%) [8]: 77%
- Population Tubulin-Different-Phenotype (%) [8]: 89%
- Total Cell Count [8]: 154
- Population Apoptotic (%) [9]: 57%
- Population Fragmented Nuclei (%) [9]: 16%
- Population Healthy Nuclei (%) [9]: 44%
- Population Hoechst High Intensity Objects (%) [9]: 18%
- Population Membrane Permeable-Phenotype (%) [9]: 0%
- Population Mitochondria Different-Phenotype (%) [9]: 48%
- Population Mitotic Cells (%) [9]: 42%
- Population Normal (%) [9]: 81%
- Population Pyknosed Nuclei (%) [9]: 38%
- Population Tubulin-Different-Phenotype (%) [9]: 40%
- Total Cell Count [9]: 232
- Population Apoptotic (%) [10]: 22%
- Population Fragmented Nuclei (%) [10]: 5%
- Population Healthy Nuclei (%) [10]: 76%
- Population Hoechst High Intensity Objects (%) [10]: 3%
- Population Membrane Permeable-Phenotype (%) [10]: 2%
- Population Mitochondria Different-Phenotype (%) [10]: 11%
- Population Mitotic Cells (%) [10]: 77%
- Population Normal (%) [10]: 96%
- Population Pyknosed Nuclei (%) [10]: 18%
- Population Tubulin-Different-Phenotype (%) [10]: 29%
- Total Cell Count [10]: 557
- Population Apoptotic (%) [11]: 53%
- Population Fragmented Nuclei (%) [11]: 16%
- Population Healthy Nuclei (%) [11]: 26%
- Population Hoechst High Intensity Objects (%) [11]: 10%
- Population Membrane Permeable-Phenotype (%) [11]: 19%
- Population Mitochondria Different-Phenotype (%) [11]: 33%
- Population Mitotic Cells (%) [11]: 46%
- Population Normal (%) [11]: 89%
- Population Pyknosed Nuclei (%) [11]: 57%
- Population Tubulin-Different-Phenotype (%) [11]: 87%
- Total Cell Count [11]: 264
- Population Apoptotic (%) [12]: 58%
- Population Fragmented Nuclei (%) [12]: 8%
- Population Healthy Nuclei (%) [12]: 24%
- Population Hoechst High Intensity Objects (%) [12]: 8%
- Population Membrane Permeable-Phenotype (%) [12]: 25%
- Population Mitochondria Different-Phenotype (%) [12]: 61%
- Population Mitotic Cells (%) [12]: 41%
- Population Normal (%) [12]: 91%
- Population Pyknosed Nuclei (%) [12]: 66%
- Population Tubulin-Different-Phenotype (%) [12]: 83%
- Total Cell Count [12]: 158
